Assay results published in ChEMBL document CHEMBL1137880, “Synthesis and GABA receptor potency of 3-thiomethyl-4-(hetero)aryl-5-amino-1-phenylpyrazoles” (Bioorg Med Chem Lett, 2004).

Assays:
[1] = tested on: GABA-A receptor; anion channel; assay: In vitro insecticidal activity as inhibition of [3H]EBOB binding to Gamma-aminobutyric acid GABA-A receptor of housefly neuronal membranes; IA denotes inactive; design: species or system Musca domestica
[2] = target: GABA-A receptor; anion channel (Mus musculus) (UniProt Q8BHJ7+P26048+Q8QZW7+P50571+Q9R0Y8+P22723+A2AMW3+P62812+Q9JLF1+P26049+P22933+Q9D6F4+P63080+P27681+P16305); assay: Ratio of binding affinity for mouse brain Gamma-aminobutyric acid receptor and housefly Gamma-aminobutyric acid receptor
[3] = tested on: GABA-A receptor; anion channel; assay: In vitro insecticidal activity as inhibition of [3H]EBOB binding to Gamma-aminobutyric acid GABA-A receptor of housefly neuronal membranes; NI denotes negative inhibition; design: species or system Musca domestica
[4] = In vivo percent mortality of cyclodiene resistant mixed homozygous and heterozygous NC fleas at 100 mM was determined using contact assay; type: ADME, organism-based; conditions: Pulicinae
Procedure, shortened: (§1)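 Cat fleas were exposed by contact at 100 mM. The strains were chosen as genetic variants for the cyclodiene resistance allele, to compare insecticidal activity across them. The read-out was percent mortality.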

[5] = In vivo percent mortality of cyclodiene resistant allele-homozygous CO fleas at 100 mM was determined using contact assay; type: ADME, organism-based; conditions: Pulicinae; procedure, shortened: as §1
[6] = In vivo percent mortality of housefly at 100 mM was determined using contact assay; type: ADME, organism-based; conditions: Musca domestica, topical

Selectivity [2] | SMILES | IC50 [1] | also measured
 | CSc1nn(-c2c(Cl)cc(C(F)(F)F)cc2Cl)c(N)c1-c1cccnc1 | Not Active | 
20 | CSc1nn(-c2c(Cl)cc(C(F)(F)F)cc2Cl)c(N)c1-c1ccc(F)cc1 |  | 
 | CSc1nn(-c2c(Cl)cc(C(F)(F)F)cc2Cl)c(N)c1-c1cccc(C(C)(C)C)c1 | Not Active | 
 | CSc1nn(-c2c(Cl)cc(C(F)(F)F)cc2Cl)c(N)c1-c1cncnc1 |  | IC50 [3]: Not Active
 | CSc1ccccc1-c1c(SC)nn(-c2c(Cl)cc(C(F)(F)F)cc2Cl)c1N | Not Active | 
500 | CSc1nn(-c2c(Cl)cc(C(F)(F)F)cc2Cl)c(N)c1C#N |  | 
2000 | COc1ccc(-c2c(SC)nn(-c3c(Cl)cc(C(F)(F)F)cc3Cl)c2N)cc1OC |  | 
 | COc1cc(-c2c(SC)nn(-c3c(Cl)cc(C(F)(F)F)cc3Cl)c2N)cc(OC)c1OC | Not Active | 
434 | CSc1nn(-c2c(Cl)cc(C(F)(F)F)cc2Cl)c(N)c1-c1ccc(Cl)s1 |  | 
 | CSc1nn(-c2c(Cl)cc(C(F)(F)F)cc2Cl)c(N)c1-c1cccc(C(C)C)c1 | Not Active | 
66 | CSc1nn(-c2c(Cl)cc(C(F)(F)F)cc2Cl)c(N)c1-c1ccc(C)cc1 |  | 
 | CSc1nn(-c2c(Cl)cc(C(F)(F)F)cc2Cl)c(N)c1-c1ccccn1 | Not Active | 
 | CSc1nn(-c2c(Cl)cc(C(F)(F)F)cc2Cl)c(N)c1-c1ccncc1 | Not Active | 
12 | CSc1nn(-c2c(Cl)cc(C(F)(F)F)cc2Cl)c(N)c1-c1cc(C(F)(F)F)cc(C(F)(F)F)c1 |  | 
31 | CSc1nn(-c2c(Cl)cc(C(F)(F)F)cc2Cl)c(N)c1-c1cccc(Cl)c1 |  | 
 | CSc1nn(-c2c(Cl)cc(C(F)(F)F)cc2Cl)c(N)c1-c1cc(C)cs1 | Not Active | 
 | CSc1nn(-c2c(Cl)cc(C(F)(F)F)cc2Cl)c(N)c1-c1ccc(Br)cc1 | Not Active | 
44 | CSc1nn(-c2c(Cl)cc(C(F)(F)F)cc2Cl)c(N)c1-c1cccs1 |  | 

Selectivity [2] | SMILES | IC50 [1] | also measured
 | CSc1nn(-c2c(Cl)cc(C(F)(F)F)cc2Cl)c(N)c1-c1ccccc1F | Not Active | 
346 | COc1cccc(-c2c(SC)nn(-c3c(Cl)cc(C(F)(F)F)cc3Cl)c2N)c1 |  | 
4 | CSc1nn(-c2c(Cl)cc(C(F)(F)F)cc2Cl)c(N)c1-c1ccc(F)c(Cl)c1 |  | 
4 | CSc1nn(-c2c(Cl)cc(C(F)(F)F)cc2Cl)c(N)c1-c1ccccc1 |  | 
180 | COc1ccc(-c2c(SC)nn(-c3c(Cl)cc(C(F)(F)F)cc3Cl)c2N)cc1 |  | 
2500 | CSc1nn(-c2c(Cl)cc(C(F)(F)F)cc2Cl)c(N)c1Br |  | 
 | CSc1nn(-c2c(Cl)cc(C(F)(F)F)cc2Cl)c(N)c1-c1ccc(C)s1 | Not Active | 
 | CSc1nn(-c2c(Cl)cc(C(F)(F)F)cc2Cl)c(N)c1-c1ccsc1 | Not Active | 
43 | CSc1nn(-c2c(Cl)cc(C(F)(F)F)cc2Cl)c(N)c1I |  | 
 | CSc1nn(-c2c(Cl)cc(C(F)(F)F)cc2Cl)c(N)c1-c1ccc(C(C)C)cc1 | Not Active | 
230 | CSc1ccc(-c2c(SC)nn(-c3c(Cl)cc(C(F)(F)F)cc3Cl)c2N)cc1 |  | 
 | CSc1nn(-c2c(Cl)cc(C(F)(F)F)cc2Cl)c(N)c1-c1ccc(Cl)cc1 | Not Active | 
666 | CSc1nn(-c2c(Cl)cc(C(F)(F)F)cc2Cl)c(N)c1-c1ccc(C#N)cc1 |  | 
25 | CSc1nn(-c2c(Cl)cc(C(F)(F)F)cc2Cl)c(N)c1-c1ccc(C(C)=O)s1 |  | 
45 | CSc1nn(-c2c(Cl)cc(C(F)(F)F)cc2Cl)c(N)c1C(=O)O |  | 
49 | COc1ccc(-c2c(SC)nn(-c3c(Cl)cc(C(F)(F)F)cc3Cl)c2N)c(OC)c1 |  | 
400 | CCOC(=O)c1c(SC)nn(-c2c(Cl)cc(C(F)(F)F)cc2Cl)c1N |  | 
5 | CSc1nn(-c2c(Cl)cc(C(F)(F)F)cc2Cl)c(N)c1-c1cccc(C(F)(F)F)c1 |  | 

SMILES | Selectivity [2] | IC50 [1] | also measured
CSc1nn(-c2c(Cl)cc(C(F)(F)F)cc2Cl)c(N)c1-c1ccccc1C | 400 |  | mortality at 100000 µM [4]: 0%; mortality at 100000 µM [5]: 60.8%; mortality at 100000 µM [6]: 9.6%
CSc1nn(-c2c(Cl)cc(C(F)(F)F)cc2Cl)c(N)c1-c1nc(C)no1 | 9 |  | mortality at 100000 µM [4]: 0%; mortality at 100000 µM [5]: 0%; mortality at 100000 µM [6]: 95.4%
CSc1nn(-c2c(Cl)cc(C(F)(F)F)cc2Cl)c(N)c1Cl | 210 |  | mortality at 100000 µM [4]: 3.3%; mortality at 100000 µM [5]: 32.3%; mortality at 100000 µM [6]: 92.8%
CSc1nn(-c2c(Cl)cc(C(F)(F)F)cc2Cl)c(N)c1-c1ccccc1C(F)(F)F | 6000 |  | mortality at 100000 µM [4]: 0%; mortality at 100000 µM [5]: 58.7%; mortality at 100000 µM [6]: 3.9%
CSc1cc(N)n(-c2c(Cl)cc(C(F)(F)F)cc2Cl)n1 | 250 |  | mortality at 100000 µM [4]: 0%; mortality at 100000 µM [5]: 4.4%; mortality at 100000 µM [6]: 42.4%
CSc1nn(-c2c(Cl)cc(C(F)(F)F)cc2Cl)c(N)c1-c1cnccn1 | 45 |  | mortality at 100000 µM [4]: 89.9%; mortality at 100000 µM [5]: 77.4%; mortality at 100000 µM [6]: 0%
C#Cc1c(SC)nn(-c2c(Cl)cc(C(F)(F)F)cc2Cl)c1N | > 10000 |  | mortality at 100000 µM [4]: 0%; mortality at 100000 µM [5]: 2.2%; mortality at 100000 µM [6]: 80.1%
CSc1nn(-c2c(Cl)cc(C(F)(F)F)cc2Cl)c(N)c1-c1ccc2c(c1)OCO2 | 64 |  | mortality at 100000 µM [4]: 0%; mortality at 100000 µM [5]: 1.4%; mortality at 100000 µM [6]: 27.6%
